Assay results reported in ChEMBL document CHEMBL5104213, “Evaluation of the effect of a cell penetrating peptide (TAT) towards tailoring the targeting efficacy and tumor uptake of porphyrin” (RSC Med Chem, 2022).
pIC50: −log10 of the molar value. The source made the active and inactive calls. No cut-off for these calls is given here.

Assays:
A549 [1] = test: Cytotoxicity against human A549 cells assessed as cell growth inhibition at 0.5 to 10 uM incubated for 24 hrs under dark condition by MTT assay; type: functional, cell-based; settings: dose 0.5-10 µM, DDE = dose-dependent effect
Summary of the method: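 A549 in DMEM/10% FBS, 7 × 10³ cells/well seeded, overnight at 37 °C, 5% CO₂; treated at 0.5, 1, 2.5, 5, 10 μM without light, buffer control, n = 6. After 24 h, MTT added to a final 0.5 mg mL⁻¹ for 4 h; formazan dissolved in DMSO, A570 read with 660 nm reference; % dead cells calculated against vehicle control.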

[2] = Drug uptake in tumor of iv dosed Swiss mouse infected with mouse HSDM1C1 cells administered with radiolabeled Gallium-68 measured after 30 mins; type: ADME, organism-based, Neoplasm; settings: in vivo, 0.5 h
Summary of the method: (§1)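 Fibrosarcoma grown from ~10⁶ HSDM1C1 cells injected subcutaneously on the dorsum, used at ~1 cm tumour diameter; 20–25 g Swiss mice. ⁶⁸Ga-labelled, Sep-Pak-purified preparation (~100 μCi, 3.7 MBq, 150 μL, saline) given i.v. via tail vein. Killed by CO₂ at 30 or 60 min, n = 3; blood by cardiac puncture, organs excised, washed, weighed and counted by NaI(Tl); % IA per g.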

[3] = Drug uptake in lung of iv dosed Swiss mouse infected with mouse HSDM1C1 cells administered with radiolabeled Gallium-68 measured after 30 mins; type: ADME, organism-based; settings: in vivo, 0.5 h; summary of the method: as §1
[4] = Drug uptake in blood of iv dosed Swiss mouse infected with mouse HSDM1C1 cells administered with radiolabeled Gallium-68 measured after 30 mins; type: ADME, organism-based; settings: in vivo, 0.5 h; summary of the method: as §1
[5] = Drug uptake in tumor of iv dosed Swiss mouse infected with mouse HSDM1C1 cells administered with radiolabeled Gallium-68 measured after 60 mins; type: ADME, organism-based, Neoplasm; settings: in vivo, 1 h; summary of the method: as §1
[6] = Drug uptake in lung of iv dosed Swiss mouse infected with mouse HSDM1C1 cells administered with radiolabeled Gallium-68 measured after 60 mins; type: ADME, organism-based; settings: in vivo, 1 h; summary of the method: as §1
A549 [7] = test: Cytotoxicity against human A549 cells assessed as cell growth inhibition at 1 uM incubated for 24 hrs under light exposure by MTT assay; type: functional, cell-based
Summary of the method: (§2)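 A549 plated as for MTT, incubated with compound (0.5 or 1 μM) for 6 h, then irradiated by LED at 42 W m⁻² for 90 min (0.02 kJ cm⁻²). Cells then held 18 h at room temperature and assayed by MTT. Controls were light without compound and compound without light.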

[8] = Octanol-water partition coefficient, logP of the compound; type: physicochemical
Summary of the method: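 ⁶⁸Ga-labelled preparation (100 μL) added to octanol (1.0 mL) and water (900 μL), mixed, centrifuged 2500 rpm for 5 min. Aliquots of each layer counted by NaI(Tl); log P taken as log of organic/aqueous count ratio.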

[9] = Drug uptake in spleen of iv dosed Swiss mouse infected with mouse HSDM1C1 cells administered with radiolabeled Gallium-68 measured after 60 mins; type: ADME, organism-based; settings: in vivo, 1 h; summary of the method: as §1
[10] = Drug uptake in blood of iv dosed Swiss mouse infected with mouse HSDM1C1 cells administered with radiolabeled Gallium-68 measured after 60 mins; type: ADME, organism-based; settings: in vivo, 1 h; summary of the method: as §1
A549 [11] = test: Cytotoxicity against human A549 cells assessed as cell growth inhibition incubated for 24 hrs under light exposure by MTT assay; type: functional, cell-based; settings: A549, 24 h
Summary of the method: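 Photocytotoxicity IC₅₀ determination in A549 cells: 6 h compound exposure at 0.1, 0.5, 1, 2.5, 5.0, 10.0, 20.0 μM, then LED light dose of 0.02 kJ cm⁻² and 18 h post-irradiation incubation before MTT read-out. % cell death plotted against log concentration (nM) to derive IC₅₀.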

[12] = Drug uptake in spleen of iv dosed Swiss mouse infected with mouse HSDM1C1 cells administered with radiolabeled Gallium-68 measured after 30 mins; type: ADME, organism-based; settings: in vivo, 0.5 h; summary of the method: as §1
[13] = Drug uptake in kidney of iv dosed Swiss mouse infected with mouse HSDM1C1 cells administered with radiolabeled Gallium-68 measured after 30 mins; type: ADME, organism-based; settings: in vivo, 0.5 h; summary of the method: as §1
[14] = Drug uptake in liver of iv dosed Swiss mouse infected with mouse HSDM1C1 cells administered with radiolabeled Gallium-68 measured after 30 mins; type: ADME, organism-based; settings: in vivo, 0.5 h; summary of the method: as §1
A549 [15] = test: Cytotoxicity against human A549 cells assessed as cell growth inhibition at 0.5 uM incubated for 24 hrs under light exposure by MTT assay; type: functional, cell-based; summary of the method: as §2
[16] = Drug uptake in liver of iv dosed Swiss mouse infected with mouse HSDM1C1 cells administered with radiolabeled Gallium-68 measured after 60 mins; type: ADME, organism-based; settings: in vivo, 1 h; summary of the method: as §1
[17] = Drug uptake in kidney of iv dosed Swiss mouse infected with mouse HSDM1C1 cells administered with radiolabeled Gallium-68 measured after 60 mins; type: ADME, organism-based; settings: in vivo, 1 h; summary of the method: as §1

Ct [2]: 2.53%
Ct [3]: 8.87%
Ct [4]: 9.97%
Ct [5]: 2.45%
Ct [6]: 5.33%
logP [8]: -1.54
Ct [9]: 3.23%
Ct [10]: 6.87%
Ct [12]: 5.52%
Ct [13]: 4.78%
Ct [14]: 23.46%
Ct [16]: 15.11%
Ct [17]: 3.35%
SMILES: O=C(O)COc1ccc(-c2c3nc(c(-c4ccc(OCC(=O)O)cc4)c4ccc([nH]4)c(-c4ccc(OCC(=O)O)cc4)c4nc(c(-c5ccc(O)cc5)c5ccc2[nH]5)C=C4)C=C3)cc1
Activity (A549 [1]): Dde
Activity (A549 [7]): Active
pIC50 (A549 [11]): 5.25
Activity (A549 [15]): Active
